The subject of one assay is SK-BR-3. The experiment in a line: Antiproliferative activity against human SKBR3 cells after 72 hrs by MTS/PMS assay. In kind it is functional, cell-based. The note with it: SK-BR-3, 72 h. The gist of the method: (§1)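 Cells grown in medium with non-essential amino acids, 2 mM L-glutamine, streptomycin, penicillin and 10% FBS at 37 °C, 5% CO2; seeded 2000/well, attached overnight. Test agent added over a concentration range in DMSO (1% final), 72 h exposure. Viable cells counted by MTS/PMS read-out against 1% DMSO wells as 100% proliferation. IC50 taken as mean ± SD of at least two separate experiments, each in triplicate.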

The test system of a further assay is MCF7. The experiment in a line: Antiproliferative activity against human MCF7 cells after 72 hrs by MTS/PMS assay. In kind it is functional, cell-based. To be noted: MCF7, 72 h. The gist of the method: as §1
Assay [1] in a line: Antiproliferative activity against human PC3MM2 cells after 72 hrs by MTS/PMS assay. The format is functional, cell-based. The note with it: PC3MM2, 72 h. The gist of the method: as §1
The subject of the next assay is A549. Briefly: Antiproliferative activity against human A549 cells after 72 hrs by MTS/PMS assay. To be noted: A549, 72 h. The format is functional, cell-based. An outline of the steps: as §1
For the next assay, the system named is HT-29. Briefly: Antiproliferative activity against human HT-29 cells after 72 hrs by MTS/PMS assay. The format is functional, cell-based. The note with it: HT-29, 72 h. An outline of the steps:
as §1

In assay [2] the target is T1, Heat shock protein HSP90 (Homo sapiens) (UniProt P07900+P08238). The experiment in a line: Inhibition of Hsp90 in human MCF7 cells assessed as induction of Her2 degradation at 5 fold IC50 after 24 hrs by Western blot method. The format is cell-based. An outline of the steps: (§2)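 MCF-7 cells treated 24 h with compound in DMSO (1% final); geldanamycin 500 nM served as positive control and DMSO as vehicle control. Cells harvested in cold PBS and lysed 1 h on ice in RIPA with 1 mM PMSF, 2 mM orthovanadate and protease inhibitors. Lysates clarified 14,000g, 15 min, 4 °C. Protein (20 µg, BCA) resolved under reducing conditions and blotted on PVDF for Her2, Raf and Akt, with actin as loading control. Detection by HRP secondary antibody and chemiluminescence.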
A general note: A western blot detects proteins with antibodies after separation by electrophoresis.

For assay [3], the target named is T1, Heat shock protein HSP90 (Homo sapiens). Briefly: Inhibition of Hsp90 in human MCF7 cells assessed as induction of Her2 degradation at 0.5 fold IC50 after 24 hrs by Western blot method. The format is cell-based. An outline of the steps: as §2
For assay [4] the target is unchanged. The experiment in a line: Inhibition of Hsp90 in human MCF7 cells assessed as induction of Raf degradation at 5 fold IC50 after 24 hrs by Western blot method. The format is cell-based. The gist of the method:
as §2

The target is the same in assay [5]. The experiment in a line: Inhibition of Hsp90 in human MCF7 cells assessed as induction of Raf degradation at 0.5 fold IC50 after 24 hrs by Western blot method. The format is cell-based. An outline of the steps:
as §2

Assay [6] has the same target. Briefly: Inhibition of Hsp90 in human MCF7 cells assessed as induction of Akt degradation at 5 fold IC50 after 24 hrs by Western blot method. In kind it is cell-based. The gist of the method:
as §2

Assay [7] shares this target. The experiment in a line: Inhibition of Hsp90 in human MCF7 cells assessed as induction of Akt degradation at 0.5 fold IC50 after 24 hrs by Western blot method. The format is cell-based. An outline of the steps: as §2

The structures appear in SMILES notation. Activity calls are given as the source filed them. The rule behind the calls is not given here.

A word on the IC50: it is the midpoint of a concentration-inhibition curve. In the case of `Cc1c(OCCCN(C)C)ccc2cc(NC(=O)C/C=C/CC(=O)Nc3cc4ccc(OCCCN(C)C)c(C)c4oc3=O)c(=O)oc12`, the IC50 in the assay with SK-BR-3 was determined as 460 nM; with MCF7 it was 840 nM; in assay [1], 15.2 µM; with A549 it was 19.4 µM; in the assay on HT-29, 12.2 µM. Also, the inhibition result in assay [2], in assay [3], in [4], in assay [5], in [6] and in [7] was “inactive” in each case.

On to `COc1ccc(C(=O)Nc2cc3ccc(OCCCN(C)C)c(C)c3oc2=O)cc1-c1cc(C(=O)Nc2cc3ccc(OCCCN(C)C)c(C)c3oc2=O)ccc1OC`, for which the IC50 with SK-BR-3 turned out to be 9500 nM; with MCF7, 11700 nM; in [1] it was 52.3 µM; in the assay with A549 it was 93.5 µM; with HT-29 it was 62.7 µM.

As for `Cc1c(OC2CCN(C)CC2)ccc2cc(NC(=O)CCC/C=C/CCCC(=O)Nc3cc4ccc(OC5CCN(C)CC5)c(C)c4oc3=O)c(=O)oc12`, the IC50 in the assay with SK-BR-3 was 890 nM; with MCF7, 630 nM; in [1], 0.44 µM; in the assay with A549, 0.22 µM; in the assay with HT-29 it was 0.24 µM. The inhibition entry in assay [2] and in [3] was “inactive” throughout. Also, the inhibition result in assay [4], in assay [5], in [6] and in [7] was “Active” in each case.

Consider `COc1ccc(C(=O)Nc2cc3ccc(O[C@@H]4OC(C)(C)[C@H](OC)[C@@H](O)[C@H]4O)c(OC)c3oc2=O)cc1-c1cc(C(=O)Nc2cc3ccc(O[C@@H]4OC(C)(C)[C@H](OC)[C@@H](O)[C@H]4O)c(OC)c3oc2=O)ccc1OC`, for which the IC50 was determined as 910 nM with SK-BR-3; 880 nM in the assay with MCF7; 0.27 µM in assay [1]; 0.21 µM with A549; 0.27 µM with HT-29. Moreover, the inhibition result in [2], in assay [3], in assay [4], in assay [5], in assay [6] and in assay [7] was “Active” in each case.

With `COc1ccc(C(=O)Nc2cc3ccc(O[C@@H]4OC(C)(C)[C@H](OC)[C@@H](O)[C@H]4O)c(C)c3oc2=O)cc1-c1cc(C(=O)Nc2cc3ccc(O[C@@H]4OC(C)(C)[C@H](OC)[C@@H](O)[C@H]4O)c(C)c3oc2=O)ccc1OC`, the IC50 is 1160 nM in the assay on SK-BR-3; 760 nM in the assay on MCF7; 36.7 µM in assay [1]; 35.4 µM in the assay with A549; 36.5 µM in the assay with HT-29. For the same compound, the inhibition result in assay [2], in assay [3], in assay [4], in assay [5], in assay [6] and in [7] was “Active” each time.

With `Cc1c(OC2CCN(C)CC2)ccc2cc(NC(=O)CC/C=C/CCC(=O)Nc3cc4ccc(OC5CCN(C)CC5)c(C)c4oc3=O)c(=O)oc12`, the IC50 came to 150 nM with SK-BR-3; 270 nM in the assay on MCF7; 4.19 µM in assay [1]; 5.54 µM with A549; 0.05 µM with HT-29. The inhibition result in assay [2], in assay [3], in [4], in assay [5], in assay [6] and in [7] was “Active” in each case.

As for `Cc1c(OC2CCN(C)CC2)ccc2cc(NC(=O)CCCCCCCCC(=O)Nc3cc4ccc(OC5CCN(C)CC5)c(C)c4oc3=O)c(=O)oc12`, the IC50 amounted to 2840 nM with SK-BR-3; 3680 nM in the assay with MCF7; 10.2 µM in assay [1]; 13.2 µM in the assay on A549; 3.9 µM with HT-29.

On to `Cc1c(OC2CCN(C)CC2)ccc2cc(NC(=O)C/C=C/CC(=O)Nc3cc4ccc(OC5CCN(C)CC5)c(C)c4oc3=O)c(=O)oc12`, for which the IC50 in the assay on SK-BR-3 came out at 180 nM; in the assay on MCF7, 290 nM; in assay [1], 7.51 µM; in the assay on A549, 21.5 µM; with HT-29 it was 7.1 µM. The inhibition result in assay [2], in assay [3], in [4], in assay [5], in [6] and in assay [7] was “Active” each time.

The values are drawn from ChEMBL document CHEMBL1821679, “Targeting the heat shock protein 90 dimer with dimeric inhibitors” (J Med Chem, 2011).
